Source: EPA's CvTdb concentration-time database

Columns and labels:
Mouse [1] = test: concentration in plasma after dosing; conditions: dosed: 2,4-Dichlorophenoxyacetic acid, 1.0 mg/kg, oral, Male, B6C3F1
Rat [2] = test: concentration in plasma after dosing; conditions: 4 h; dosed: 2-Hydroxy-4-methoxybenzophenone; 500 mg/kg; oral; Male; F344
Rat [3] = test: concentration in plasma after dosing; conditions: dosed: 2-Hydroxy-4-methoxybenzophenone, 250 mg/kg, oral, Male, F344
Rat [4] = test: concentration in plasma after dosing; conditions: dosed: 2-Hydroxy-4-methoxybenzophenone, 100 mg/kg, oral, Female, F344
Mouse [5] = test: concentration in plasma after dosing; conditions: 0.25 h; dosed: 2-Hydroxy-4-methoxybenzophenone; 50 mg/kg; iv; Female; B6C3F1
Mouse [6] = test: concentration in plasma after dosing; conditions: 2 h; dosed: 2-Hydroxy-4-methoxybenzophenone; 50 mg/kg; iv; Male; B6C3F1
Rat [7] = test: concentration in plasma after dosing; conditions: dosed: Methyleugenol, 37 mg/kg, oral, Male, F344/N
Rat [8] = test: concentration in liver after dosing; conditions: 3 h; dosed: Perfluorohexane-1-sulphonic acid – potassium salt; 16 mg/kg; oral; Female; F344
Rat [9] = test: concentration in kidney after dosing; conditions: dosed: Perfluorohexane-1-sulphonic acid – potassium salt, 16 mg/kg, oral
Rat [10] = test: concentration in liver after dosing; conditions: 1200 h; dosed: Perfluorohexane-1-sulphonic acid – potassium salt; 16 mg/kg; oral; Male; Harlan Sprague Dawley
Rat [11] = test: concentration in brain after dosing; conditions: 24 h; dosed: Perfluorohexane-1-sulphonic acid – potassium salt; 16 mg/kg; oral; Female; F344
Rat [12] = test: concentration in liver after dosing; conditions: 12 h; dosed: Perfluorohexane-1-sulphonic acid – potassium salt; 16 mg/kg; oral; Female; F344
Rat [13] = test: concentration in plasma after dosing; conditions: 1.5 h; dosed: Primidone; 80 mg/kg; oral; Male; F344
Rat [14] = test: concentration in plasma after dosing; conditions: 0.25 h; dosed: Primidone; 30 mg/kg; oral; Female; F344
Rat [15] = test: concentration in plasma after dosing; conditions: 9 h; dosed: Primidone; 30 mg/kg; oral; Female; F344
Rat [16] = test: concentration in plasma after dosing; conditions: 0.25 h; dosed: Pyridine; 10 mg/kg; iv; Male; F344
Rat [17] = test: concentration in plasma after dosing; conditions: dosed: Pyridine, 5 mg/kg, oral, Male, F344
Rat [18] = test: concentration in brain after dosing; conditions: 2 min; dosed: alpha-Thujone; 50 mg/kg; oral; Male; Harlan Sprague Dawley
human [19] = test: concentration in blood after dosing; negative times count back from the end of exposure; conditions: dosed: trichloroethylene, 100 ppm, inhalation, duration: 4 hr, person
Procedure, shortened: (§1)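 Concentration-versus-time or amount-versus-time points were compiled from published in vivo toxicokinetic studies and from two structured collections. The studies were found by PubMed searching, classifier screening and manual review. Points were mostly digitised from plot screenshots with WebPlotDigitizer, otherwise copied from tables, and kept in the reported units. Dose, route, subject details and medium were curated by hand from each paper, and sampling and analytical methods follow each source and were often unreported.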

human [20] = conditions: dosed: trichloroethylene, 100 ppm, inhalation, duration: 4 hr, person
Procedure, shortened: as §1

human [21] = test: concentration in urine after dosing; conditions: dosed: trichloroethylene, inhalation, duration: 2 hr - 20 min
Procedure, shortened: as §1

dog = test: concentration in urine after dosing; conditions: dosed: trichloroethylene, 100 ppm, inhalation, duration: 6 hr, male, beagle
Procedure, shortened: as §1

O=C(O)COc1ccc(Cl)cc1Cl [2,4-Dichlorophenoxyacetic acid]
Mouse [1]
Conditions | concentration in plasma [ng/mL]
0.25 h | 1400
0.5 h | 1920
2 h | 531
2.5 min | 1660
3 h | 476
4 h | 200
5 min | 3440
10 h | 734
10 min | 2340

O=C(c1ccccc1)c1ccc(O)cc1O [2,4-Dihydroxybenzophenone]
Conditions | concentration in plasma [ng/mL]
Mouse [5] | 903
Mouse [6] | 266
Rat [2] | 124

concentration in plasma [ng/mL]
Conditions | 0.25 h | 3 h | 4 h | 10 min
Rat [3] | – | 71.8 | – | 40.9
Rat [4] | 165 | – | 105 | –

C=CCc1ccc(OC)c(OC)c1 [Methyleugenol]
Rat [7]
Conditions | concentration in plasma [ng/mL]
1.5 h | 148
8 h | 8.19

O=S(=O)([O-])C(F)(F)C(F)(F)C(F)(F)C(F)(F)C(F)(F)C(F)(F)F.[K+] [Perfluorohexane-1-sulphonic acid – potassium salt]
Conditions | concentration in brain [ng/g] | concentration in liver [ng/g]
Rat [8] | – | 57000
Rat [10] | – | 15500
Rat [11] | 1760 | –
Rat [12] | – | 70300

concentration in kidney [ng/g], Rat [9]
Conditions | 3 h | 6 h | 12 h | 24 h | 48 h | 96 h | 192 h | 528 h | 1200 h
Female, F344 | 29100 | 37500 | 41400 | 38500 | – | – | 16300 | 12700 | –
Female, Harlan Sprague Dawley | 29000 | 39200 | 26200 | 17200 | 7840 | 5860 | 2010 | – | –
Male, Harlan Sprague Dawley | – | – | – | – | – | – | – | – | 5590

CCC1(c2ccccc2)C(=O)NCNC1=O [Primidone]
Conditions | concentration in plasma [ng/mL]
Rat [13] | 35000
Rat [14] | 17700
Rat [15] | 6000

c1ccncc1 [Pyridine]
Conditions | concentration in plasma [ng/mL]
Rat [16] | 4870

Rat [17]
Conditions | concentration in plasma [ng/mL]
4 h | 2550
5 min | 794

CC(C)[C@]12CC(=O)[C@H](C)[C@H]1C2 [alpha-Thujone]
Conditions | concentration in brain [ng/g]
Rat [18] | 23.4

OCC(Cl)(Cl)Cl [trichloroethanol (free)]
human [19]
Conditions | concentration in blood [ng/mL]
0.2798 h | 3060
0.518 h | 2980
1.034 h | 2890
2.025 h | 2710
4.029 h | 2290
5.972 h | 2030
7.955 h | 1690
9.937 h | 1480
11.96 h | 1270
13.96 h | 1070
15.94 h | 1010
17.94 h | 738

human [19], during exposure
Conditions | concentration in blood [ng/mL]
-58 s | 2860
-3.486 h | 220
-3.013 h | 632
-2.028 h | 1480
-0.9832 h | 2280

OCC(Cl)(Cl)Cl [trichloroethanol]
Conditions | amount in urine after dosing, human [20] [mg] | concentration in urine, dog [ng/mL]
1 h | 13 | –
2 h | 11 | –
4 h | 21.5 | –
8 h | 36.3 | –
12 h | 31.4 | –
16 h | 26.7 | –
24 h | 33.6 | 129000
36 h | 39.7 | –
48 h | 22.6 | 115000
60 h | 17 | –
72 h | 11.5 | 155000
84 h | 6.52 | –
96 h | 3.88 | 205000
108 h | 6 | –
120 h | 3.14 | 154000
132 h | 2.17 | –
144 h | 1.65 | –
156 h | 0.88 | –
168 h | 1.08 | –
180 h | 1.17 | –

concentration in urine [mg/kg], human [21]
Conditions | 2.667 h | 6.667 h | 10.67 h | 19.67 h
1348 mg | 158 | 161 | 79.7 | 65.3
1681 mg | 125 | 236 | 136 | 131
3907 mg | 186 | 258 | 154 | 168
